Results published in the array DNA melting data of Ke et al. (doi:10.1101/2024.01.08.574731).

How the values were obtained:
[1] = folding enthalpy; higher = less favourable; fluorescence melt of hairpins on a sequencing array, two-state fit; conditions: sodium 0.088 M
How it was run: (§1)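 Melting temperature and folding enthalpy were derived from bootstrapped two-state fits. The fitted temperatures were raised by 9.35 °C to agree with UV melts, and four replicates were combined by inverse variance. The underlying data were Cy3 fluorescence images of library hairpins, with annealed Cy3 and quencher oligos, on a sequenced MiSeq flow cell in 50 mM Na-HEPES pH 8.0, 25 mM NaCl, taken in 2.5 °C steps up to 60 °C, normalised to pre-quench Cy3 and to control constructs.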

[2] = melting temperature; fluorescence melt of hairpins on a sequencing array, two-state fit, raised by 9.35 °C to match UV melts; conditions: sodium 0.088 M
How it was run: as §1

Sequence | folding enthalpy [1] [kcal/mol] | Tm [2] [°C]
GCCATCTCGAAAGAGGGC (((..(((....)))))) | -35.2 | 48.9
GCCATGCGAAAGCAACGC ((..(((....)))..)) | -8.26 | 29
GCCATGCGAAAGCACGGC (((.(((....))).))) | -49.1 | 56.9
GCCATGCGAAAGCGAGGC (((..((....))..))) | -21.6 | 60
GCCATGCGAAAGCTCGGC (((..((....))..))) | -23.6 | 52.5
GCCATGCGAAAGCTGGGC (((..((....))..))) | -26.4 | 62.6
GCCATGCGAAAGCTTTGC ((.(.((....)).).)) | -11.7 | 36.1
GCCATGGGAAACCACGGC (((.(((....))).))) | -36.5 | 47.7
GCCATGGGAAACTATGGC (((((.(....).))))) | -37.4 | 52.5
GCCATTACGAAAGTAGGC (((..(((....)))))) | -25.6 | 42.2
GCCATTGGAAACAATGAC (.(((((....))))).) | -19.1 | 38.8
GCCCAACGAAAGTTAGGC (((.(((....))).))) | -34.3 | 48.7
GCCCACCCGAAAGGGGGC (((..(((....)))))) | -17.6 | 58.4
GCCCACGAAAGTGAGGC ((((((....))).))) | -31.1 | 64
GCCCACGAAAGTGAGGGC ((((((....)))..))) | -28.2 | 59.9
GCCCACTCGAAAGAGGGC (((..(((....)))))) | -22.5 | 50.6
GCCCAGCGAAAGCAGTGC ((.(.((....)).).)) | -13.3 | 34.7
GCCCAGCGAAAGCCAGGC (((..((....))..))) | -20.6 | 55.2
GCCCAGCGAAAGCCTGGC (((..((....))..))) | -13 | 56.1
GCCCAGCGAAAGCTACGC ((..(((....)))..)) | -5.73 | 30.2
GCCCAGCGAAAGCTGAGC ((.((((....)))).)) | -15.2 | 63.3
GCCCAGCGAAAGCTGCGC ((.((((....)))).)) | -17.1 | 59
GCCCAGCGAAAGCTGGC (((.(((....)))))) | -9.03 | 61

Sequence | folding enthalpy [1] [kcal/mol] | Tm [2] [°C]
GCCCAGGGAAACCTGAGC ((.((((....)))).)) | -19.2 | 45.5
GCCCATCGAAAGATAGGC (((.(((....))).))) | -30.5 | 47.2
GCCCCACCGAAAGGTGGC (((..(((....)))))) | -4.81 | 40.7
GCCCCAGGAAACCGGGAC (.(((.(....).))).) | -16.3 | 31.1
GCCCCAGGAAACTGAGGC (((.(((....))).))) | -33.5 | 47.5
GCCCCCACGAAAGTGGGC (((..(((....)))))) | -5.47 | 38.6
GCCCCCCGAAAGGGTGGC (((.(((....))).))) | -33.1 | 64.2
GCCCCCGAAAGGGAGGGC ((((((....)))..))) | -30 | 59.8
GCCCCCGAAAGGGCAGGC ((((((....)))..))) | -17.9 | 50.4
GCCCCCGAAAGGGGAGGC ((((((....)))..))) | -13.8 | 59.9
GCCCCCGAAAGGGTGGC ((((((....))).))) | -21 | 65.9
GCCCCCGGAAACGGAGGC (((.(((....))).))) | -35 | 54.9
GCCCCGCGAAAGCGACGC ((..(((....)))..)) | -10.6 | 31.3
GCCCCGCGAAAGCGATGC ((..(((....)))..)) | -11.7 | 34.2
GCCCCGCGAAAGCGCGGC (((.(((....))).))) | -17.4 | 64.4
GCCCCGCGAAAGCGGTGC ((.((((....)))).)) | -15.7 | 61.5
GCCCCGCGAAAGCGTTGC ((..(((....)))..)) | -9.75 | 33.5
GCCCCTGGAAACAGAGGC (((.(((....))).))) | -27.7 | 46.3
GCCCGAGGAAACTCAGGC (((.(((....))).))) | -27.2 | 45.1
GCCCGCGAAAGCGGTGGC ((((((....)))..))) | -12.2 | 57.7
GCCCGCGGAAACGCAGGC (((.(((....))).))) | -32.4 | 62.4
GCCCGCGGAAACGCGGAC (.(((((....))))).) | -9.8 | 57
